This is a sample that favours compounds with a hit; in the whole collection about 1.7% have one here.
SR-BI HDL uptake = mouse SR-BI HDL lipid transfer inhibition. Q61009. ldlA[mSR-BI] CHO cells, DiI-HDL uptake fluorescence, 3 h. inhibition, % at 12.5 µM. 320,000 tested, 0.96% active;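 active = mean replicate inhibition of at least 70% and a set share of replicates each scoring 70 or more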;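 note: 0% = median of neutral control wells and 100% = median of positive control wells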
Target sequence (Q61009 whole entry, looked up): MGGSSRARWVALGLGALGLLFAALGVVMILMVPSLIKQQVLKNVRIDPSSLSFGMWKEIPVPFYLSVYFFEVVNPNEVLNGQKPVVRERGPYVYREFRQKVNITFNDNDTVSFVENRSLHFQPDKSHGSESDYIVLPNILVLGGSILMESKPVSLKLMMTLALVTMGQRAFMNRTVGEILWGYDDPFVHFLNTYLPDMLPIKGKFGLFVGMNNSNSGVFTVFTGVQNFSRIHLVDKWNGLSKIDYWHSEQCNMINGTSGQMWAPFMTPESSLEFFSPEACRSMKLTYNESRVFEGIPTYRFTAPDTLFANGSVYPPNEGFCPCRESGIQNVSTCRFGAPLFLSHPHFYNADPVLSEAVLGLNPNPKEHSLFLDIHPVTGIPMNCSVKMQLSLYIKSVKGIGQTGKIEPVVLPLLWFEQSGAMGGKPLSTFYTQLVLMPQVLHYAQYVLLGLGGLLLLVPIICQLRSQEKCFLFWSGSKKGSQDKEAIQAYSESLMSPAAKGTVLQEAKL
Statin myotox sup = suppressors of simvastatin-induced myotoxicity in C2C12 myotubes. 330,000 tested, 0.78% active. AID 602340. ATP luminescence, 48 h; scaled: DMSO 0, geranylgeraniol control 100. rescue of ATP level, % at 7.49 µM;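 active = mean ATP rescue above about 67%, or every replicate alone reaching that limit, limit read from the data, passing the limit was not always enough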;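 note: myotubes were challenged with 10 µM simvastatin during compound exposure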
Vif imaging = HIV Vif inhibition. inhibition, % at 7.49 µM. HEK293T cells, Vif self-association by quenched fluorescence, imaging, 24 h. 340,000 tested, 0.35% active; in the data active = inhibition above about 50%, passing the limit was not always enough
SR-BI DiI-HDL act = enhances SR-BI lipid uptake from DiI-HDL; CHO ldlA[mSR-BI] cells, DiI-HDL uptake fluorescence, 3 h; 100 = double the neutral-control signal; activation, % at 12.5 µM; 320,000 tested, 0.096% active; AID 504775;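 active = mean replicate activation of at least 60% and every replicate at or above 60%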;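 note: 0% = median plate neutral-control signal and 100% = twice that signal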
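system = CHO ldlA[mSR-BI] cells, LDL receptor-null, SR-BI overexpressing | medium = Ham's F12 with 0.5% BSA, HEPES 25 mM, pH 7.4 | probe or stimulus = DiI-HDL 10 µg/mL | compound dosing = single-point compound dose | incubation = compound exposure 3 h, 37 °C | technique = DiI fluorescence, bottom read | read-out = cell-associated DiI fluorescence as measure of HDL uptake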
Numbers without * were called inactive; ? = inconclusive; / = not tested or not shown; + = active, no number.

SMILES	SR-BI HDL uptake	Statin myotox sup	Vif imaging	SR-BI DiI-HDL act
CC1CCCC(NC(=O)CCN2C(=O)COc3ccccc32)C1C (configuration not stated)	/	-1.7	50.2*	/
CC1C(=O)C(C)C(c2ccc(Br)cc2)NC1c1ccc(Br)cc1 (configuration not stated)	-6.4	4.1	-4.6	6.4
CC(C)NC(=O)Nc1cccc2c1O[C@@H](CN(C)Cc1ccccc1)[C@@H](C)CN([C@H](C)CO)C2=O	/	11.6	/	/
O=C(C[C@H]1C=C[C@H](NS(=O)(=O)c2ccccc2)[C@@H](CO)O1)NCc1ccc(Cl)c(Cl)c1	/	23.6	/	/
CCNC(=O)C[C@@H]1CC[C@@H]2[C@H](COC[C@H](O)CN2Cc2ccncc2)O1	/	-20.2	/	/
CN1C(=O)c2cc(NC(=O)Cc3cccs3)ccc2OC[C@H]2O[C@@H](CC(=O)NCc3ccc(-c4ccccc4)cc3)CC[C@H]21	/	72.1*	/	/
CCC(CC)C(=O)NC12CC3CC(CC(C3)C1)C2	-9.0	89.4*	-4.8	9.0
COc1ccc(-c2cc(C(=O)Nc3c(C)nn(Cc4ccccc4)c3C)no2)cc1	76.3*	-4.7	18.3	-76.3
O=C(Nc1cccc(-c2csc(Nc3ccc(Cl)cc3)n2)c1)c1ccccc1	98.2*	-37.9	-3.2	-98.2
Cc1c(C(=O)c2ccc(N(C)C)cc2)c2ccccn2c1CCC#N	72.9*	-9.8	-5.8	-72.9
Cc1nn2c(NCC(C)C)c3c(nc2c1-c1ccccc1)CCC3	18.5	-3.9	3.1	-18.5
CCC(=O)N(C)C[C@@H]1Oc2cc(-c3cncnc3)ccc2S(=O)(=O)N([C@@H](C)CO)C[C@H]1C	/	11.4	/	/
CCCc1c(C(=O)N/N=C/c2ccccc2C(F)(F)F)nnn1-c1nonc1N	75.7*	-5.1	8.0	-75.7
O=C(Nc1ccccc1)c1cccc(NC(=O)c2ccco2)c1	13.5	/	2.1	-13.5
C[C@H](CO)N1C[C@H](C)[C@H](CN(C)S(=O)(=O)c2ccc(F)cc2)Oc2c(NS(=O)(=O)c3ccc(Cl)cc3)cccc2C1=O	/	-10.5	/	/
Cc1ccc(NC(=O)c2ccccc2OCC(=O)c2ccccc2)cc1	78.1*	-10.9	-14.0	-78.1
Cc1nc(NC(=O)CC(C)C)sc1-c1csc(Nc2ccc(Cl)cc2)n1	73.1*	-40.9	-10.4	-73.1
Cc1nn2c(NC(C)C)c3c(nc2c1-c1ccccc1)CCC3	-104.2	/	-12.7	104.2*
CC(=O)N1CCN(C(=O)Cn2c(=O)oc3ccccc32)CC1	-17.7	-9.0	6.8	17.7
C[C@@H]1CN([C@@H](C)CO)C(=O)c2cc(NS(C)(=O)=O)ccc2O[C@@H](C)CCCCO[C@H]1CN(C)C(=O)c1ccccc1	/	-13.0	/	/
CC(=O)COc1ccc2c(-c3ccccc3)cc(=O)oc2c1C	72.5*	-25.9	-6.8	-72.5
C/C(=C\C(=O)c1ccc(Br)cc1)NNC(=O)c1ccc(O)cc1	69.8	-3.9	-3.2	-69.8
C[C@H](CO)N1C[C@H](C)[C@@H](CN(C)Cc2ccc(-c3ccccc3)cc2)Oc2ccc(NS(C)(=O)=O)cc2CC1=O	/	28.8	/	/
Cc1ccc(Cl)cc1Nc1nc(-c2sc(NC(=O)c3ccco3)nc2C)cs1	?	-39.4	-19.7	-72.8
Cc1cccc(N2CCN(C(=S)Nc3ccc4nc(N5CCN(C)CC5)cc(C)c4c3)CC2)c1C	89.0*	31.5	-13.3	-89.0
SMILES	SR-BI HDL uptake	Statin myotox sup	Vif imaging	SR-BI DiI-HDL act
CC1CCCCC1NC(=O)CO/N=C/c1ccccc1OC(F)F (configuration not stated)	30.8	/	91.5*	-30.8
COc1ccc(NC(=O)CN2CCCN(S(=O)(=O)c3ccc(F)cc3)CC2)c(OC)c1	12.2	94.4*	-0.1	-12.2
Cc1cnc(C(=O)Nc2nccs2)cn1	-19.3	100.6*	-0.3	19.3
COc1ccc(C(=O)NC(=S)Nc2cccc(S(=O)(=O)N3CCOCC3)c2)cc1	39.7	/	-2.5	-39.7
COc1ccc(C(=O)Nc2nc3ccc(S(C)(=O)=O)cc3s2)cc1OC	78.3*	-8.6	24.9	-78.3
CCOc1cc(-c2nnc(-c3ccco3)o2)cc(OCC)c1OCC	77.1*	-8.7	-3.6	-77.1
CCC(C)NC(=O)CO/N=C/c1ccccc1OC(F)F (configuration not stated)	-0.8	/	1.1	0.8
Cc1ccc(C(=O)COc2ccccc2C(=O)Nc2ccccc2)cc1	61.6	-19.7	-15.5	-61.6
N#Cc1cccc(-c2ccc3c(c2)[C@H]2[C@H](CCN2C(=O)CN2CCOCC2)[C@H](CO)N3)c1	/	-3.5	/	/
Cn1c(-c2ccc(F)cc2)cnc1NCc1ccc(F)cc1	-34.2	121.6*	2.0	34.2
CC(C)(C)NC(=O)C(=O)NNC(=O)C12CC3CC(CC(C3)C1)C2	-110.9	1.7	11.2	110.9*
Cc1ccc(S(=O)(=O)Nc2ccc3c(c2)C(=O)N([C@H](C)CO)C[C@@H](C)[C@H](CN(C)C)OCCCC[C@H](C)O3)cc1	/	13.5	/	/
O=C(/C=C/c1ccccc1Cl)NCc1ccccc1	-11.6	144.8*	-3.5	11.6
O=[N+]([O-])c1cccnc1NCCNc1ncc(C(F)(F)F)cc1Cl	23.1	136.4*	-9.8	-23.2
C[C@H](CO)N1C[C@H](C)[C@@H](CN(C)S(C)(=O)=O)Oc2cc(C#CC3CCCC3)ccc2S1(=O)=O	/	3.5	/	/
Cc1ccccc1SCC(=O)NNC(=O)c1ccncc1	-13.1	0.1	-3.0	13.1
O=C(NCc1ccccc1)N1CCN(c2ccccc2)CC1	10.9	6.0	-13.8	-10.9
CO[C@@H]1CN(C)C(=O)c2ccc(NC(=O)C3CC3)cc2OC[C@H](C)N(C(=O)Cc2ccccn2)C[C@H]1C	/	13.2	/	/
NCCOc1ccccc1-c1ccccc1	-16.5	6.3	50.4*	16.5
Cc1ccc2c(c1)C1CN(C)CCC1N2C(=O)c1ccccc1NS(=O)(=O)c1ccc(F)cc1 (configuration not stated)	-28.6	/	0.8	28.6
O=C(NCc1ccc(F)cc1)C1CCC(CNS(=O)(=O)c2cccs2)CC1 (configuration not stated)	30.7	-28.8	-0.4	-30.7
CCCCC/C=N/NC(=O)c1[nH]c2ccc([N+](=O)[O-])cc2c1C	98.3*	/	-4.2	-98.3
CCOc1cc(-c2nc(-c3ccncc3)no2)cc(OCC)c1OCC	23.3	6.6	5.3	-23.3
COC(=O)N1C(=O)[C@](c2ccc(Cl)cc2)(C(C)C)N1C(=O)OC	-19.7	-1.1	50.7*	19.7
CCOC(=O)Nc1sc(C)nc1-c1ccccc1	20.5	5.2	5.8	-20.5
CCCNC(=O)Nc1ccc2c(c1)OC[C@@H](C)N(C(=O)C1CCC1)C[C@H](C)[C@H](OC)CN(C)C2=O	/	6.0	/	/
Cn1cnnc1SCC(=O)Nc1ccc(Br)cc1F	-21.9	70.8*	1.3	21.9
CCC(C)(CCNC(=O)Cc1ccccc1)c1ccccc1OC (configuration not stated)	14.1	121.1*	-10.2	-14.1
